Assay outcomes deposited in PubChem BioAssay by several laboratories.
NSD2 HMT inh: inhibitors of human histone methyltransferase NSD2; O96028; NSD2 peptide methylation, AlphaScreen, 120 min; inhibition, % at 12.5 µM; 0.54% of 310,000 active; AID 743445; in the data active = inhibition above about 50%
Target sequence (O96028 whole entry, looked up): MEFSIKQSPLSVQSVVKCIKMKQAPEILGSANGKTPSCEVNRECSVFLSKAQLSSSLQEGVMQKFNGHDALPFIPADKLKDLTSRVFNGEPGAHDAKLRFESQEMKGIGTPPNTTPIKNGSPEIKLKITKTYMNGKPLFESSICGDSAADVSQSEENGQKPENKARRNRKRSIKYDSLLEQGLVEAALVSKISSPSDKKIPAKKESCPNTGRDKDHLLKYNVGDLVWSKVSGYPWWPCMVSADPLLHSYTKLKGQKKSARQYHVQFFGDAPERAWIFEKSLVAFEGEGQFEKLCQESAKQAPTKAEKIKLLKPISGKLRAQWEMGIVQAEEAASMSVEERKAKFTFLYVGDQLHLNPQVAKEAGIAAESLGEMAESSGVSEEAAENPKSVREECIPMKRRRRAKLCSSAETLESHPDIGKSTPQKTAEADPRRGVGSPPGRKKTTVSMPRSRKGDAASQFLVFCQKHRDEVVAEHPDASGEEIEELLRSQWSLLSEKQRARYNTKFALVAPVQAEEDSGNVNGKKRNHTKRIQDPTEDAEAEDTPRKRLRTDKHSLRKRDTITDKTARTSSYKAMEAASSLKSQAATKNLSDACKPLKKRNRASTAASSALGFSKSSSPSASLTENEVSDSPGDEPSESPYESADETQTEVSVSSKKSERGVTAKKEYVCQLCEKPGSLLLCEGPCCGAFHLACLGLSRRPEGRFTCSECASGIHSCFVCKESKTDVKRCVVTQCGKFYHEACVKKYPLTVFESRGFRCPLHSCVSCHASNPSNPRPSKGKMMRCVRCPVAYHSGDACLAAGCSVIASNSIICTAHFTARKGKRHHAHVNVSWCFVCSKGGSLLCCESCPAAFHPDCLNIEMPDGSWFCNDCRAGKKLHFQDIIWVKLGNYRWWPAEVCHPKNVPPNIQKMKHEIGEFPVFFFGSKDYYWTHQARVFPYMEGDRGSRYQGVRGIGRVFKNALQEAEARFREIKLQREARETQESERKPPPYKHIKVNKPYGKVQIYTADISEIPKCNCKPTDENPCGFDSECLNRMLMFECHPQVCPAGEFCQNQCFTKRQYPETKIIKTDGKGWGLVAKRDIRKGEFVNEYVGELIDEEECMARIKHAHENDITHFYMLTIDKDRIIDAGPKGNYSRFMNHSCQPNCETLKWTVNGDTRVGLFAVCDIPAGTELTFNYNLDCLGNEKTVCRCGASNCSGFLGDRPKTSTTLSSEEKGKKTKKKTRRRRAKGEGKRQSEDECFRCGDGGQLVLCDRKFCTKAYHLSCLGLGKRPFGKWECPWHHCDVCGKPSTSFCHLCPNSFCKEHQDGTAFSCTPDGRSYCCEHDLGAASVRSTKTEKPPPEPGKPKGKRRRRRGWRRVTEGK
TDP2 inh: blocks human TDP2 phosphodiesterase activity. O95551. recombinant TDP2, T5PNP hydrolysis, p-nitrophenol absorbance 415 nm. inhibition, % at 12.8 µM. 0.34% of 370,000 active;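 active = inhibition above the mean of all tested compounds plus 3 SD, set per campaign, cut at about 25% in these data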;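 also: 0% = DMSO with enzyme and 100% = buffer with substrate but no TDP2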
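Material: recombinant human TDP2; quantity: TDP2 enzyme at 120 nM final; medium: Tris-HCl pH 7.5 with MgCl2; compound: single concentration, 12.8 µM nominal, with 1% DMSO; incubation: 2 h enzyme incubation at 37 °C; signal: epi absorbance; measure: percent inhibition; benchmarks: high control without enzyme, low control DMSO plus TDP2; repeats: singlicate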
MBD2 DNA inh: MBD2-methylated oligo binding inhibition. inhibition, % at 4.4 µM. TR-FRET, MBD2 binding to methylated oligonucleotide. 0.31% of 370,000 active. AID 686964. Q9UBB5; in the data active = inhibition above about 13%
UHRF1 binding: human UHRF1 methylated DNA binding inhibitors. Q96T88. UHRF1 binding to methylated oligo, TR-FRET. inhibition, % at 4.4 µM. 0.75% of 370,000 active. AID 687016;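 also: UHRF1 SRA domain binding a hemimethylated CpG hairpin DNA probe; 0% = median of test compound wells and 100% = reference inhibitor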
Casp6 inh: inhibitors of human caspase-6 | inhibition, % at 12.5 µM | purified caspase-6, Z-VEID-R110 cleavage fluorescence | 0.53% of 350,000 active | AID 686996;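 active = mean inhibition across replicates at least about 35%, with every replicate also reaching that limit, limit read from the data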;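 also: 0% = median of neutral control wells and 100% = no fluorescence left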
LEDGF integ inh: blocks HIV-1 LEDGF/p75-dependent DNA integration | 0.64% of 370,000 active | TR-FRET IN-LEDGF/p75 DNA integration, Eu/Cy5 | inhibition, % at 3.7 µM;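 active = inhibition above the screen-wide mean plus 3 SD, cut at about 13% in these data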;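 also: signal is the Cy5 over europium emission ratio at 671 and 618 nm; 0% = plate median of compound wells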
UHRF1 ctr MBD2: UHRF1 methyl-oligo binding inhibition as MBD2 counter-screen. AID 720530. 25% of 1,000 active. UHRF1 binding to methylated oligonucleotide, TR-FRET. inhibition, % at 4.4 µM. shares compounds with MBD2 DNA inh;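 also: UHRF1 SRA domain binding a labeled hemimethylated CpG hairpin DNA; 0% = vehicle only and 100% = reference inhibitor with vehicle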
MBD2 confirm: MBD2-DBD methyl-DNA binding inhibition, TR-FRET confirmation. shares compounds with MBD2 DNA inh. TR-FRET MBD2-DBD binding to methylated oligonucleotide. inhibition, % at 4.4 µM. 26% of 1,000 active; in the data active = inhibition above about 14%
Numbers without * were called inactive; / = not tested or not shown. Shown are actives, neighbours in structure and some others; about 1.8% of the full set was active somewhere. Rule as the data show it, unless noted: active = inhibition above about 21%; inactive = the rest.

SMILES	NSD2 HMT inh	TDP2 inh	MBD2 DNA inh	UHRF1 binding	Casp6 inh	LEDGF integ inh	UHRF1 ctr MBD2	MBD2 confirm
C[C@H](CO)N1C[C@H](C)[C@@H](CN(C)C(=O)Nc2ccc(F)cc2)Oc2c(NS(=O)(=O)c3cccs3)cccc2C1=O	/	/	/	/	1.9	/	/	/
Cc1ccc(-c2ccc(CCC(=O)O)n2Cc2ccco2)cc1	9.1	-15.4	88.4*	-0.4	/	-1.0	9.6	4.9
OC[C@@H](O)C(O)[C@@H](O)CO (stereo partly drawn)	/	7.2	22.3*	12.9	-3.4	-0.3	6.0	3.2
CC1=C(C(=O)N(C)C)CC(CC(=O)NC(c2ccccc2)c2ccccc2)C(=O)N1Cc1ccc(F)cc1 (stereo not drawn)	/	-6.8	13.5*	23.7*	-2.9	-2.9	10.8	3.1
CCOC(=O)CSc1nc(C(C)C)nc2sc(C)c(C)c12	0.8	-0.5	45.5*	1.9	2.5	-1.1	2.5	3.6
Cc1ccc(-c2nc3ccc(C)cn3c2CC2CCCCC2)cc1	/	-11.8	13.4*	21.7*	-8.2	2.1	7.0	2.2
COc1ccccc1NC(=O)N1CCC(c2nc3cc(C)c(C)cc3[nH]2)CC1	-1.0	9.6	13.4*	18.5	/	0.4	5.9	1.9
CS(=O)(=O)Nc1ccc2c(c1)[C@@H]1C[C@H](CC(=O)NCc3cccc(F)c3)O[C@@H](CO)[C@@H]1O2	/	/	/	/	-0.1	/	/	/
COc1ccc(S(=O)(=O)CCC(=O)N2CCN(c3ccc(C(C)=O)cc3)CC2)cc1	8.5	-1.1	18.4*	31.3*	-0.1	-6.9	3.8	1.4
COc1cccc(NC(=O)N2C[C@@H](O)COC[C@@H]3O[C@H](CC(=O)NCc4ccccc4F)CC[C@H]32)c1	/	/	/	/	-1.4	/	/	/
CCNC(=O)C[C@@H]1CC[C@@H]2[C@H](COC[C@H](O)CN2C(=O)Nc2c(C)noc2C)O1	/	/	/	/	0.0	/	/	/
Cc1ccc(CNC(=O)c2ccc(CS(=O)(=O)c3ccccc3C)o2)cc1	/	-3.5	33.5*	-3.1	2.6	2.3	4.5	5.8
CCCNC(=O)C[C@H]1CC[C@@H]2[C@H](COC[C@@H](O)CN2Cc2ccc(Cl)c(Cl)c2)O1	/	/	/	/	-1.9	/	/	/
COc1cccc2nc3c(C(=O)NCCN(C)C)cccc3cc12	/	9.7	19.4*	-12.1	-73.7	2.9	-4.9	29.9*
COc1cc(/C=C(\C#N)C(=O)NCC2CCCO2)c([N+](=O)[O-])cc1OC (stereo not drawn)	/	17.8	13.9*	20.8*	/	7.9	7.4	1.8
O=C(C[C@@H]1C[C@H]2c3cc(NC(=O)NC4CCCC4)ccc3O[C@H]2[C@H](CO)O1)NCCN1CCCCC1	/	/	/	/	-4.9	/	/	/
CNC(=O)c1ccccc1Sc1ccccc1CO	-2.4	7.4	2.3	-1.8	-1.8	2.1	/	/
C[C@H]1CN([C@@H](C)CO)C(=O)Cc2cc(NC(=O)Cc3cn(C)c4ccccc34)ccc2O[C@H]1CN(C)C(=O)Nc1ccccc1	/	/	/	/	0.2	/	/	/
O=C(CNCC1CCCO1)N1CCCc2ccccc21 (stereo not drawn)	-0.1	15.0	0.7	-2.2	-0.3	2.6	/	/
Cc1ccc(NCCN(C)C)c2c(=O)c3cc(O)ccc3sc12	-1.1	2.1	13.1*	-4.8	-79.4	1.0	10.0	27.1*
CCN(CC)CCn1c2ccccc2c2cnc(N)c(C#N)c21	/	-6.9	16.4*	16.8	/	2.1	21.2*	32.7*
C[C@@H]1CN([C@H](C)CO)C(=O)Cc2cc(NC(=O)C3CC3)ccc2O[C@@H]1CN(C)S(C)(=O)=O	/	/	/	/	-3.4	/	/	/
COc1ccc2c3c([nH]c2c1)[C@@H](CO)N(C(=O)C1CCOCC1)CC31CCN(C(=O)NC(C)C)CC1	/	/	/	/	4.6	/	/	/
O=C(Oc1ccc2c(c1)OCO2)c1cc2c(s1)CCC2	2.2	12.3	24.8*	35.0*	/	12.3	35.8*	28.5*
O=C(C[C@H]1C[C@H]2c3cc(NS(=O)(=O)c4ccc(F)cc4)ccc3O[C@H]2[C@@H](CO)O1)NCCc1ccccc1	/	/	/	/	0.0	/	/	/
SMILES	NSD2 HMT inh	TDP2 inh	MBD2 DNA inh	UHRF1 binding	Casp6 inh	LEDGF integ inh	UHRF1 ctr MBD2	MBD2 confirm
COc1ccc(C2=NOC(C(=O)Nc3c(C)n(C)n(-c4ccccc4)c3=O)C2)cc1 (stereo not drawn)	/	-7.4	4.2	4.7	-0.8	-5.4	/	/
COC(=O)c1nnn(-c2nonc2N)c1CN1CCCC1	-0.6	3.9	31.1*	2.2	-2.2	-4.2	3.1	3.3
FC(F)c1nc2ccccc2[nH]1	-1.5	3.6	-2.1	-0.9	1.8	-1.8	/	/
O=C(Nc1ccc2c(c1)OCO2)c1cccs1	0.3	9.1	40.0*	-2.3	/	-3.7	2.3	5.1
COc1ccc(C(=O)NCCN(C)C)c2nc3ccccc3cc12	6.4	2.8	36.3*	-2.2	-23.5	-0.1	15.5	69.5*
COc1ccc(C(=O)CSc2nnc(-c3ccco3)n2C)cc1	2.2	-6.9	-8.5	4.2	3.2	1.3	/	/
COc1ccccc1CNC(=O)C[C@H]1CC[C@H]2[C@H](COc3ccc(NS(=O)(=O)c4ccc(C)cc4)cc3C(=O)N2C)O1	/	7.1	17.9*	1.0	0.4	-0.7	4.6	5.6
C[C@H](CO)N1C[C@H](C)[C@@H](CN(C)C(=O)NC2CCCC2)Oc2ncc(-c3ccncc3)cc2C1=O	/	/	/	/	-1.1	/	/	/
COC(=O)C1CN(C2CCCC2)CCS(=O)(=O)N1Cc1cn(Cc2ccc(OC)cc2)nn1 (stereo not drawn)	/	2.8	15.5*	-3.7	/	5.4	4.0	2.4
CC1CCN(C2(O)C(=O)Nc3ccc([N+](=O)[O-])cc32)CC1 (stereo not drawn)	2.1	-11.9	-1.1	1.1	/	2.0	/	/
CC(C)c1ccc(/C=C/C(=O)NC2=NCCS2)cc1	-3.0	/	/	/	/	/	/	/
CC(=O)c1ccc(NC(=O)Nc2cccc(Cl)c2)cc1	-5.9	4.8	-1.6	-2.4	/	0.6	/	/
CCOc1cccc2cc(-c3csc(NC(=O)CCC(=O)NC4CCCC4)n3)c(=O)oc12	4.5	/	/	/	/	/	/	/
CC(C)NC(=O)C(=O)NCC(c1ccc2c(c1)OCO2)N1CCOCC1 (stereo not drawn)	1.8	15.0	14.3*	28.4*	-6.2	4.9	3.1	1.2
C[C@@H]1CN([C@@H](C)CO)S(=O)(=O)c2ccc(Br)cc2O[C@H]1CN(C)C(=O)c1cnccn1	/	/	/	/	-2.0	/	/	/
